# EBV gp42 block: blocks Epstein-Barr virus glycoprotein 42 binding | Q1HVG2 | Fluorescence polarization binding assay, mP read-out | inhibition, % (tested at 21.74 µM) | hit rate 0.42% among 220,000 | AID 1085
# RanGTP-Impb inh: inhibitors of RanGTP-importin-beta interaction, primary screen, biochemical, FRET, CFP-Ran, YFP-importin-beta, homogeneous | cell-free CFP-Ran/YFP-importin-beta FRET ratio | inhibition, % (test concentration not listed) | hit rate 1.1% among 300,000 | AID 2216;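 active means more than half of the replicate wells show a fall in the fluorescence ratio signal beyond about 16%, limit read from the data, passing the limit was not always enough; inconclusive means exactly half of the replicate wells pass the set limit; inactive means fewer than half of replicates pass the limit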;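 further: 0% = DMSO wells and 100% = Ran loaded with GDP instead of GTP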
# PKD1 kinase inh: blocks activity of human protein kinase D1. AID 797. inhibition, % (concentration not given with the values). hit rate 0.056% among 200,000. PKD1 kinase fluorescence polarization assay
# Runt-SMMHC FRET: Runt domain-CBFb-SMMHC interaction inhibition. Q01196+Q13951. Cerulean-Runt/Venus-CBFb-SMMHC FRET ratio 530/480, 1 h. inhibition, % at 20 µM. hit rate 0.74% among 220,000. AID 1434;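 active means mean inhibition across duplicate retests at 20 µM reaching about 50%, limit read from the data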;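 further: 0% = DMSO wells and 100% = wells with excess untagged CBFb-SMMHC; inhibitors lower the FRET ratio by blocking Runt binding to CBFb-SMMHC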
# Target sequence (Q01196 whole entry, looked up, the tested form may be a part): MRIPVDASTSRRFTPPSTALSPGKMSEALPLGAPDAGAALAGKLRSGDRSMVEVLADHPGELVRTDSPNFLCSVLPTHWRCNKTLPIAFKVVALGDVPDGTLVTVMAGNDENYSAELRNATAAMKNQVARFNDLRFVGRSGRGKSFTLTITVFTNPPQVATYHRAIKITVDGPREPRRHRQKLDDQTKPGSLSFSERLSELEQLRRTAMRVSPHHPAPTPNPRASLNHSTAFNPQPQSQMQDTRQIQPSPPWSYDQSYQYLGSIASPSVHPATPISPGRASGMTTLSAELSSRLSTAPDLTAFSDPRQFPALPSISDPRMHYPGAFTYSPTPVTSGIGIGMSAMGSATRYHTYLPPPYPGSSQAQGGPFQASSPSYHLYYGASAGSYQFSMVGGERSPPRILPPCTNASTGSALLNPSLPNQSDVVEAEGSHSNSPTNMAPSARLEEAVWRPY
# Target sequence (Q13951 whole entry, looked up, the tested form may be a part): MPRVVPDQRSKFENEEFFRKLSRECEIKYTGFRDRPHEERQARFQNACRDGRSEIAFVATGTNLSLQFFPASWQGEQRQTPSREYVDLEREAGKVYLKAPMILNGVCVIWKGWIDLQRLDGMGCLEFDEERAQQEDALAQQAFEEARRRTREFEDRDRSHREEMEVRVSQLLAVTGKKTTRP
# MEX-5 binding: C. elegans MEX-5 TCR-2 RNA binding activity; Q9XUB2; MEX-5/FITC-TCR2 RNA binding, fluorescence polarization; stronger effect = lower value; activity score (negative = inhibition of binding), % at 10 µM; hit rate 0.38% among 300,000; AID 1832;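 active means inhibition past about -25% in most replicates, and total fluorescence under double the plate's negative control median, limit read from the data; inconclusive means replicates evenly split on the limit, or fluorescence at least double controls; inactive means too little inhibition in most replicates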;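 further: 0% = DMSO and -100% = 5 µM competing unlabeled TCR2 RNA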
# Runt-CBFb FRET: blocks binding of human RUNX1 Runt domain to CBFb | Cerulean-Runt/Venus-CBFb FRET ratio 530/480, 1 h | inhibition, % at 20 µM | hit rate 0.46% among 220,000;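 active means inhibition over about 50% at 20 µM in the single-dose screen, limit read from the data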;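 further: 0% = DMSO wells and 100% = excess unlabeled CBFb competitor control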
#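 Doses: 20 µM compound in 1% DMSO | Material: Cerulean-labeled Runt domain protein | Amount: Each fluorescent fusion protein 100 nM | Schedule: Two 1 h room-temperature incubations shielded from light | Measured by: FRET fluorescence | Evaluation: Loss of energy transfer signal | Controls: Unlabeled CBFb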
# * hit, by the source's call; u = inconclusive; x = not tested or not shown. A selection: hits, their analogues and other compounds. The true share with any hit is near 2%. Unless noted, no stated cut-off is given here; in the data, active means inhibition above about 50%; inactive means the rest.
SMILES,EBV gp42 block,RanGTP-Impb inh,PKD1 kinase inh,Runt-SMMHC FRET,MEX-5 binding,Runt-CBFb FRET
O=C(NC(CC(=O)N1CCN(c2ccc([N+](=O)[O-])cc2)CC1)c1ccccc1)c1ccccc1Cl (stereo not drawn),-47.8,0.6,-8.6,-7.7,3.8,-5.5
O=C(O)c1ccc(-c2ccc(/C=C3\NC(=O)N(Cc4ccc(Cl)cc4)C3=O)o2)cc1Cl,20.5,57.6*,-5.3,20.9,-31.9*,19.6
Cc1cc(=O)oc2cc3c(cc12)OCCN3,-22.0,97.1*,0.4,43.7,-2.8,9.8
O=C(N/N=C/c1cccnc1)c1ccc(O)cc1,x,2.6,x,x,-3.2,x
Cc1cccc(-n2c(=O)c(C#N)cc3c(=O)n4ccccc4nc32)c1,27.5,127.6*,-5.9,59.0*,-15.8,19.5
COc1ccc(OC)c(Nc2nc3nonc3nc2N2CCCC(C)C2)c1 (stereo not drawn),-71.9,2.0,-8.5,-138.4,3.4,-22.5
CCCNc1cc(C)c(C#N)c2nc3ccccc3n12,0.5,x,5.2,44.6,x,13.0
COCCCNC(=S)N1CCCN(c2nc3c(C)c(C)ccc3cc2C#N)CC1,-4.8,42.9*,-2.4,x,1.0,x
Cc1cc(/C=C2\SC(=S)NC2=O)c(C)n1-c1ccc(O)cc1,-103.2,23.5*,x,-38.5,3.3,-10.5
O=c1nc(/C=C/c2ccc(-c3ccc(F)cc3)o2)cc(C(F)(F)F)[nH]1,0.7,-75.6,-13.9,80.9*,-0.3,106.1*
COc1ccc(C2=NN(c3nc(-c4ccc(CNC(C)=O)cc4)cs3)C(c3ccco3)C2)cc1 (stereo not drawn),x,0.3,x,x,1.6,x
O=C(CCCc1ccccc1)Nc1nccs1,x,-1.8,x,x,-0.6,x
Cc1nc2nc(-c3cccs3)cn2nc1C,68.4*,57.0*,-5.4,-105.1,-10.9,-4.2
Cc1ccc2cc(C#N)c(N3CCCN(C(=O)C4CCCO4)CC3)nc2c1C (stereo not drawn),17.0,50.1*,-12.8,64.3*,-18.5,6.3
C=CCN=c1scc(-c2ccco2)n1/N=C/c1ccc(O)c(O)c1O,-4.3,4.5,x,35.3,-28.3*,47.0
CCCOc1ccc(S(=O)(=O)N2CCOCC2)cc1[N+](=O)[O-],3.8,0.4,-3.5,2.4,0.6,x
CCOc1ccc(-n2c(SCC(=O)NC)nnc2-c2ccco2)cc1,x,1.6,x,x,0.7,x
COc1ccc(CNC(=O)CCCNS(=O)(=O)c2cccc3nonc23)cc1,-9.7,63.5*,-5.4,-0.5,x,-1.1
Cc1cccc(NC(=O)CCCN2C(=O)C(c3ccccc3)Oc3cccnc32)c1C (stereo not drawn),x,6.0,x,x,1.4,x
O=C(O)CCN1C(=O)c2ccc(NC(=O)C(c3ccccc3)c3ccccc3)cc2C1=O,-12.8,2.9,x,-4.3,x,1.2
O=C(C1=C(O)C(=O)N(c2nccs2)C1c1ccccc1)c1cc2ccccc2o1 (stereo not drawn),156.9*,-2.6,x,-126.4,2.5,15.8
CC(=O)C1=C(C)OC(N)=C(C#N)C1c1cccc2ccccc12 (stereo not drawn),5.1,-0.2,x,-2.9,-2.9,6.2
CC(C)(C)C1CC=C2C(C#N)=C(N)C(C#N)(C#N)C(c3cccs3)C2C1 (stereo not drawn),x,-41.0,0.1,-45.1,-41.2*,-11.0
CCOc1ccc2ccccc2c1C1NC(=O)N(C)C(C)=C1C(=O)OCCOC (stereo not drawn),x,95.8*,x,x,u,x
O=C1c2cccc3c([N+](=O)[O-])ccc(c23)C(=O)N1Cc1cccnc1,122.6*,-10.2,-0.5,-31.5,-14.7,-13.6
SMILES,EBV gp42 block,RanGTP-Impb inh,PKD1 kinase inh,Runt-SMMHC FRET,MEX-5 binding,Runt-CBFb FRET
O=c1oc2ccccc2c2c1SC(C(F)(F)F)C2 (stereo not drawn),-5.4,-2.5,1.4,-1.9,0.6,0.9
COc1ccc(N2CC(NS(=O)(=O)c3cccnc3)CC2=O)cc1OC (stereo not drawn),x,2.8,x,x,1.2,x
O=c1[nH]c(SCc2ccccc2)nc2c1cnn2-c1ccc(F)cc1,-15.9,28.4*,0.0,-6.0,-0.1,0.3
O=C(Nc1cccc2ccccc12)N(CCO)C1CCS(=O)(=O)C1 (stereo not drawn),x,6.9,x,x,1.9,x
O=C(CN1C(=O)NC2(CCCCC2)C1=O)Oc1ccc2c(C(F)(F)F)cc(=O)oc2c1,x,32.7*,x,x,1.0,x
O=C(c1ccc(Br)cc1)N(Cc1nc2ccccc2c(=O)[nH]1)C1CCCC1,16.4,1.0,-4.0,0.2,-1.7,-1.4
O=C(Nc1ncc([N+](=O)[O-])s1)c1cccs1,x,1.5,x,x,-4.7,x
O=c1c(OC2OC(CO)C(O)C(O)C2O)c(-c2ccc(O)c(O)c2)oc2cc(O)cc(O)c12 (stereo not drawn),-8.3,3.8,25.7,-0.9,-13.1,-5.5
COc1ccccc1CC(=O)Nc1cccc2ccccc12,x,-1.8,x,x,-0.6,x
CC(C)(C)NC(=O)NC(=O)CN1C(=O)NC(c2ccccc2)(c2ccccc2)C1=O,x,-0.2,x,x,-1.1,x
CNc1cc(C)c(C#N)c2nc3ccccc3n12,x,8.1,x,x,0.6,x
CCCCc1nc2cc(C(=O)N3CCCC(OCCC)C3)ccc2o1 (stereo not drawn),x,-2.9,x,x,-1.1,x
CC(C)CN(C(=O)COC(=O)c1c2c(nc3ccccc13)CCC2)c1c(N)n(Cc2ccccc2)c(=O)[nH]c1=O,x,-2.2,x,x,4.8,x
Cc1nn(Cc2ccc([N+](=O)[O-])cc2)c(=O)n1-c1cccc(Cl)c1,1.9,20.4*,-0.5,-2.3,1.4,3.0
CC(C)(C)c1ccc(/C=C(\C#N)C(=O)Nc2ccccn2)cc1,x,-1.5,x,x,-0.7,x
CCn1cc(Br)c(C(=O)Nc2ccc(Cl)c(Cl)c2)n1,-0.6,57.2*,1.6,2.8,-0.4,-3.5
CC(C)CNC(=S)N(CCCO)Cc1cc2cc3c(cc2[nH]c1=O)OCCO3,x,31.0*,x,x,-0.3,x
N=c1c(C(=O)NC2CCCC2)cc2c(=O)n3ccccc3nc2n1CC1CCCO1 (stereo not drawn),x,173.7*,x,x,0.7,x
COCCNC(=O)/C(C#N)=C/c1c(N2CCN(c3ccccc3)CC2)nc2ccccn2c1=O,x,5.4,x,x,-0.6,x
CCN1C(=O)c2cccc3c(S(=O)(=O)NCc4cccnc4)ccc1c23,6.1,23.4*,0.6,57.2*,-1.2,-23.0
CCCCOc1ccc(N(CC(=O)NCCOC)C(=O)CCC(=O)Nc2ccccn2)cc1,x,0.1,x,x,-0.6,x
O=C(O)CCC(=O)N1CCN(c2nc(-c3ccccc3)c3cc(Br)ccc3n2)CC1,x,27.9*,x,x,-1.4,x
CCCn1c(C)cc(C(=O)COC(=O)c2nccnc2N)c1C,-15.4,25.5*,2.4,6.9,0.9,10.8
COc1ccc(OC)c(S(=O)(=O)CC(O)COc2ccccc2Cl)c1 (stereo not drawn),x,0.5,x,x,-1.7,x

# Screens deposited in PubChem by several laboratories.
